Source: PubChem (several laboratories)
Sampled rows, rich in hits. Any-hit rate of the full collection: about 2.7%.
PG9 Ab binder: binds the HIV-1 gp120 antibody PG9 | TR-FRET gp120-PG9 antibody binding | inhibition, % at 6.7 µM | hit rate 0.43% among 360,000; in the data active = inhibition above about 8.5%
MC4R barr agon: human MC4R agonism via beta-arrestin; P32245; U2OS MC4R beta-arrestin complementation, luminescence; percent of melanotan II response, DMSO zero; activation, % at 8.9 µM; hit rate 0.98% among 360,000; AID 540308;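 active = activation above a per-plate cutoff, the mean activation of sample wells on that plate plus 3 SD, cut at about 8% in these data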
Target sequence (P32245 whole entry, looked up): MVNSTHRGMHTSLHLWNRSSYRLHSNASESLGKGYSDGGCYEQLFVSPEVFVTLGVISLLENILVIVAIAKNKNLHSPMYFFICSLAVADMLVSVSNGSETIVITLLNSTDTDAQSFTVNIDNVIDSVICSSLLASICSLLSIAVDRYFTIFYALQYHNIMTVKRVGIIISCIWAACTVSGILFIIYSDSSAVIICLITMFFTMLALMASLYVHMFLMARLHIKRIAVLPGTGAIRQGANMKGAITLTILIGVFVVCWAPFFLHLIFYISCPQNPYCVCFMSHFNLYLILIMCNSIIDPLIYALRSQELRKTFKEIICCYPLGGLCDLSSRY
MC4R antagonist: antagonists of human melanocortin 4 receptor (MC4R) | AID 540295 | P32245 | inhibition, % at 6.5 µM | MC4R-expressing cells, MTII-stimulated cAMP, LANCE TR-FRET | hit rate 0.48% among 360,000;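 active = inhibition above its plate's cutoff, the mean of tested wells on that plate plus 3 SD, cut at about 29% in these data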
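Assay system: U2OS-MC4R stable cell line; Also added: Melanotan II; Technique: Eu-cAMP/anti-cAMP TR-FRET, emission 671 nm; Times: 30-min compound, 1-h challenge, 1-h detection, room temperature.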
NR1D1 modulator: modulators of human Rev-erb alpha DNA binding. AID 1259318. Rev-erbα–FITC-DNA binding, fluorescence polarization, 90 min. hit rate 0.79% among 370,000. activity, % at 10 µM;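 active = activity above about 14%, limit read from the data; passing the limit was not always enough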
NR2E3 ag-1: NR2E3 (human) agonism. Q9Y5X4. GST-NR2E3/biotin-RetCOR TR-FRET, 1536-well. inhibition of corepressor binding, % at 4.78 µM. hit rate 0.12% among 320,000;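 active = percent inhibition above the cutoff of mean plus 3 SD of all tested compounds, set per screening campaign, cut at about 20% in these data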
Target sequence (Q9Y5X4 whole entry, looked up): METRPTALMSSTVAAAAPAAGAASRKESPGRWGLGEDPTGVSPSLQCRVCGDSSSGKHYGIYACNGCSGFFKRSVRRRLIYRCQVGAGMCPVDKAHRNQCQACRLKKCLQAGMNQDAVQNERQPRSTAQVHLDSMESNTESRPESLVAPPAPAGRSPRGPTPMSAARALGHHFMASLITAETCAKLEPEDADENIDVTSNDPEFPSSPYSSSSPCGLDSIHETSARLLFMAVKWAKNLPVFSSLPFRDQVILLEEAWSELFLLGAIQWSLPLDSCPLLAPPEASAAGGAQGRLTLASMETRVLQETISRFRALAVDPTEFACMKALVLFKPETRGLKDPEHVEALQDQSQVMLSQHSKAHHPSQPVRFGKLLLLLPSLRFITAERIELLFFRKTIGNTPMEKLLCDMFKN
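Test system – NR2E3–RetCOR corepressor complex · Quantity – NR2E3 fusion 1.35 nM · Buffer or medium – Tris pH 7.5 · Incubation – Compound–protein incubation for 5 h at 4 °C · Technique – TR-FRET, Eu(K)-anti-GST donor, streptavidin-D2 acceptor, ex 340, em 617/671 nm · Evaluation – percent inhibition of 671/617 nm emission ratio versus biotin and DMSO controls · Plate – 1536-well format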
NR2E3 ag-2: agonists of human NR2E3 nuclear receptor; CHO-S Gal4-NCOR/VP16-NR2E3 two-hybrid, luciferase; inhibition of corepressor binding, % at 3.98 µM; hit rate 0.35% among 360,000; Q9Y5X4;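 active = inhibition above the mean of all tested compounds plus 3 SD, cut at about 70% in these data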;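 note: higher means lower luciferase signal from less NR2E3 corepressor binding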
Numbers stand for hits.

What do the screens show for `CCOC(=O)Cc1cc(-c2ccc(O)cc2)nc2ccc3ccccc3c12`?
PG9 Ab binder: inactive; MC4R barr agon: 8.4; MC4R antagonist: inactive; NR1D1 modulator: inactive; NR2E3 ag-1: inactive; NR2E3 ag-2: inactive

How did COC(=O)C1=C(C)N(Cc2ccccc2)C(=NCCc2c[nH]c3ccccc23)N[C@H]1c1cccc(C(F)(F)F)c1 do in these assays?
MC4R barr agon: 33; MC4R antagonist: inactive; NR2E3 ag-2: inactive

What do the screens show for `O=C(O)C(Cc1ccccc1)NC(=O)C(Cc1ccccc1)NC(=O)C12CC3CC(CC(C3)C1)C2` (centres undefined)?
PG9 Ab binder: inactive; MC4R barr agon: inactive; MC4R antagonist: inactive; NR1D1 modulator: inactive; NR2E3 ag-1: inactive; NR2E3 ag-2: inactive

How did Cc1ccc(C(=O)O)cc1-c1ccc(/C=C2\SC(=O)N(CC(=O)Nc3ccccc3)C2=O)o1 do in these assays?
PG9 Ab binder: inactive; MC4R barr agon: inactive; MC4R antagonist: 32; NR1D1 modulator: inactive; NR2E3 ag-1: inactive; NR2E3 ag-2: inactive

Results for CC(C)CNC(=O)OCc1cn(Cc2c(F)cccc2F)nn1 ?
NR1D1 modulator: inactive

What do the screens show for `Cc1cc(C)cc(NC(=S)N2CCC(c3nc4ccccc4s3)CC2)c1`?
PG9 Ab binder: inactive; MC4R barr agon: 8.5; MC4R antagonist: inactive; NR1D1 modulator: inactive; NR2E3 ag-1: inactive; NR2E3 ag-2: inactive

What do the screens show for `COc1cc(/C=N\NC(=O)c2ccc(-c3ccccc3)cc2)ccc1OCC(N)=O`?
PG9 Ab binder: inactive; MC4R barr agon: 26; MC4R antagonist: inactive; NR1D1 modulator: inactive; NR2E3 ag-2: inactive

How did CC(C)NS(=O)(=O)c1ccc(NC(=O)C(C)OC(=O)CCC2CCCC2)cc1 (centres undefined) do in these assays?
PG9 Ab binder: inactive; MC4R barr agon: 8.4; MC4R antagonist: inactive; NR1D1 modulator: inactive; NR2E3 ag-1: inactive; NR2E3 ag-2: inactive

Results for CCCCn1c(NC(=O)c2ccccc2)c(C#N)c2nc3ccccc3nc21 ?
PG9 Ab binder: inactive; MC4R barr agon: inactive; MC4R antagonist: inactive; NR1D1 modulator: inactive; NR2E3 ag-2: inactive

How did Oc1ccccc1-c1cc(C(F)(F)C(F)F)nc(-c2ccccc2)n1 do in these assays?
PG9 Ab binder: inactive; MC4R barr agon: inactive; MC4R antagonist: inactive; NR1D1 modulator: inactive; NR2E3 ag-1: inactive; NR2E3 ag-2: inactive

Results for O=C(CNC(=S)N(CCCN1CCOCC1)Cc1cccs1)N1CCCC1 ?
PG9 Ab binder: inactive; MC4R barr agon: inactive; MC4R antagonist: inactive; NR1D1 modulator: inactive; NR2E3 ag-1: inactive; NR2E3 ag-2: inactive

What do the screens show for `Cc1ccc(NC(=O)c2ccc(C#CC3(O)CCCCC3)cc2)cc1C`?
PG9 Ab binder: inactive; MC4R barr agon: 9.0; MC4R antagonist: inactive; NR1D1 modulator: inactive; NR2E3 ag-1: inactive; NR2E3 ag-2: inactive

Results for CC1CCN(Cc2c(C(=O)N/N=C/c3ccc(C(F)(F)F)cc3)nnn2-c2nonc2N)CC1 ?
PG9 Ab binder: inactive; MC4R barr agon: 24.2; MC4R antagonist: inactive; NR1D1 modulator: inactive; NR2E3 ag-1: inactive; NR2E3 ag-2: inactive

Results for CCn1nc(NS(=O)(=O)c2ccc(F)cc2)c2cc3cccc(C)c3nc21 ?
PG9 Ab binder: inactive; MC4R barr agon: inactive; MC4R antagonist: inactive; NR1D1 modulator: inactive; NR2E3 ag-1: inactive; NR2E3 ag-2: inactive

Results for Cc1ccc(-n2ccc(=O)c(-c3ccnc(SCc4cccc(Cl)c4)n3)n2)cc1 ?
PG9 Ab binder: inactive; MC4R barr agon: 8.6; MC4R antagonist: inactive; NR1D1 modulator: inactive; NR2E3 ag-1: inactive; NR2E3 ag-2: inactive

How did Cc1cc(C)c2sc(N(CCCN(C)C)C(=O)c3ccc(S(=O)(=O)N4CCc5ccccc5C4)cc3)nc2c1 do in these assays?
MC4R barr agon: 39; MC4R antagonist: inactive; NR2E3 ag-1: inactive; NR2E3 ag-2: inactive

How did COc1ccccc1NC(=O)COc1ccc(C(=O)NC2CCCc3ccccc32)cc1OC (centres undefined) do in these assays?
PG9 Ab binder: inactive; MC4R barr agon: 8.5; MC4R antagonist: inactive; NR1D1 modulator: inactive; NR2E3 ag-1: inactive; NR2E3 ag-2: inactive

What do the screens show for `CC(C)Sc1snnc1-c1ccccc1`?
PG9 Ab binder: inactive; MC4R barr agon: 8.9; MC4R antagonist: inactive; NR1D1 modulator: inactive; NR2E3 ag-1: inactive; NR2E3 ag-2: inactive

What do the screens show for `O=C(c1ccc([N+](=O)[O-])cc1)N1CCOCC1`?
PG9 Ab binder: inactive; MC4R barr agon: inactive; MC4R antagonist: inactive; NR1D1 modulator: inactive; NR2E3 ag-2: inactive

How did Cc1[nH]nc2c1C(c1cccs1)C(C#N)=C(N)O2 (centres undefined) do in these assays?
PG9 Ab binder: inactive; MC4R barr agon: inactive; MC4R antagonist: inactive; NR1D1 modulator: inactive; NR2E3 ag-1: inactive; NR2E3 ag-2: inactive

How did COc1cc(C2c3c(-c4ccccc4)n[nH]c3C(=O)N2c2ccc(C(=O)O)cc2)ccc1O (centres undefined) do in these assays?
MC4R barr agon: inactive; MC4R antagonist: inactive; NR2E3 ag-1: inactive; NR2E3 ag-2: inactive

What do the screens show for `CC(=O)n1cc(N(C(=O)CCl)c2ccc([N+](=O)[O-])cc2)c2ccccc21`?
PG9 Ab binder: inactive; MC4R barr agon: inactive; MC4R antagonist: 32; NR1D1 modulator: inactive; NR2E3 ag-1: inactive; NR2E3 ag-2: inactive

Results for CCOC(=O)C/C(C)=N/NC(=O)c1cccs1 ?
MC4R barr agon: inactive; MC4R antagonist: inactive; NR1D1 modulator: inactive; NR2E3 ag-1: inactive; NR2E3 ag-2: inactive

How did Cc1ccc2cc3cc(C(=O)N(CC(=O)NC4CCCC4)c4cccc(C)c4C)sc3nc2c1 do in these assays?
PG9 Ab binder: inactive; MC4R barr agon: inactive; MC4R antagonist: 34.0; NR1D1 modulator: inactive; NR2E3 ag-1: inactive; NR2E3 ag-2: inactive

What do the screens show for `Cc1cccc(NC(=O)Nc2cccc(C#N)c2)n1`?
PG9 Ab binder: inactive; MC4R barr agon: 8.2; MC4R antagonist: inactive; NR1D1 modulator: inactive; NR2E3 ag-1: inactive; NR2E3 ag-2: inactive

What do the screens show for `CC(C)n1c(N2CCN(C(=O)NCc3ccccc3)CC2)nc2ccccc21`?
PG9 Ab binder: inactive; MC4R barr agon: inactive; MC4R antagonist: inactive; NR1D1 modulator: inactive; NR2E3 ag-1: inactive; NR2E3 ag-2: inactive

How did COCCn1c(=NC(=O)C2COc3ccccc3O2)sc2cc(S(N)(=O)=O)ccc21 (centres undefined) do in these assays?
PG9 Ab binder: inactive; MC4R barr agon: inactive; MC4R antagonist: inactive; NR1D1 modulator: inactive; NR2E3 ag-1: inactive; NR2E3 ag-2: inactive

What do the screens show for `Cc1ccccc1NC(=O)C1C2/C=C\CCCCC21` (centres undefined)?
PG9 Ab binder: inactive; MC4R barr agon: 8.8; MC4R antagonist: inactive; NR1D1 modulator: inactive; NR2E3 ag-1: inactive; NR2E3 ag-2: inactive

What do the screens show for `Cc1ccc(/C=N\NC(=O)c2cc(OCC(F)(F)F)ccc2OCC(F)(F)F)cc1`?
PG9 Ab binder: inactive; MC4R barr agon: 14; MC4R antagonist: inactive; NR1D1 modulator: inactive; NR2E3 ag-1: inactive; NR2E3 ag-2: inactive
